Screening results from PubChem BioAssay.
TAG inh = reduces triacylglycerol accumulation in H9c2 cells; actives 0.66% (n = 230,000); Nile Red lipid (TAG) fluorescence; cells loaded with 200 µM oleic acid; inhibition, % at 12.5 µM;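 active means pattern-corrected inhibition of lipid staining of at least 50% with the nuclear-stain viability signal not falling by more than 50%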;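 further: 0% = DMSO wells and 100% = triacsin C control wells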
CXCR6 block = CXCR6 (human) receptor inhibition | actives 0.36% (n = 360,000) | inhibition, % at 20 µM | CHO-K1 PathHunter CXCR6 beta-arrestin, luminescence | O00574; in the data active means inhibition above about 34%, passing the limit was not always enough;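 further: antagonist mode with CXCL16 agonist at 10 nM final; 0% = 10 nM CXCL16 with DMSO and 100% = unstimulated wells without agonist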
EBI2 antag = blocks human EBI2 receptor beta-arrestin signaling | P32249 | EBI2 beta-arrestin recruitment, luminescence, 7a,25-OHC stimulated | inhibition, % at 5 µM | actives 0.81% (n = 360,000); in the data active means inhibition above about 38%;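 further: enzyme fragment complementation signal reports receptor beta-arrestin coupling in cells; 0% = agonist plus DMSO wells and 100% = wells without agonist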
APJ ag = agonists of human APJ apelin receptor; CHO-K1 APJ PathHunter beta-arrestin, luminescence; 0% DMSO wells, 100% apelin; actives 0.11% (n = 330,000); activation, % at 20 µM; AID 2520;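 active means activation more than six SD over the plate average, tested at 20 µM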;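 further: 0% = DMSO alone and 100% = apelin-13 at 10 nM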
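Test system – PathHunter CHO-K1 APJ (AGTRL-1) beta-arrestin reporter cells · Input – 1000 cells/well · Compound – single test compound dose, 20 µM final, 1% DMSO · Times – compound stimulation 90 min at 25 °C, detection 60 min · Technique – beta-gal luminescence · Read-out basis – APJ–arrestin association signal · Control set – negative DMSO alone, positive Apelin-13 at 10 nM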
CCR6 antag = antagonists of human CCR6 receptor; inhibition, % at 20 µM; CHO-K1 CCR6 PathHunter beta-arrestin, luminescence, CCL20-stimulated; actives 0.49% (n = 340,000);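 active means compounds whose inhibition of the agonist-driven luminescence signal at 20 µM reaches about 50%, limit read from the data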;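 further: cells stimulated with CCL20 at 14 nM final; plate controls were DMSO with CCL20 for no effect and DMSO without agonist for full effect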
Target sequence (P51684 whole entry, looked up): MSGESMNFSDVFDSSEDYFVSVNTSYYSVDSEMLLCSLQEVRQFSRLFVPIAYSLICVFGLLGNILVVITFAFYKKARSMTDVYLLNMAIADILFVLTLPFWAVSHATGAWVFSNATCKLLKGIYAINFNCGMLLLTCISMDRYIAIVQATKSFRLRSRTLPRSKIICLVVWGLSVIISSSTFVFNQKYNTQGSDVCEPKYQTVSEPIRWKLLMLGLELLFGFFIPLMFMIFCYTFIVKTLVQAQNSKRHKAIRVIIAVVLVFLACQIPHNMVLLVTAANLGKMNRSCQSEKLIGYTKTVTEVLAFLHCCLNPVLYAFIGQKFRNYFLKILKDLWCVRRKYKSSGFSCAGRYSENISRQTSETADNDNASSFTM
APJ antag = blocks the human apelin receptor APJ | CHO-K1 APJ beta-arrestin complementation, luminescence | inhibition, % at 20 µM | P35414 | actives 0.32% (n = 330,000);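 active means inhibition above about 40% at 20 µM, limit read from the data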;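 further: cells challenged with 10 nM apelin-13 agonist together with compound; plate controls were apelin-13 plus DMSO wells for no effect and DMSO wells lacking apelin-13 for full effect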
TAG conf = triacylglycerol accumulation inhibition, confirmation; shares compounds with TAG inh; inhibition, % at 12.5 µM; H9c2 lipid accumulation, Nile Red fluorescence; cells loaded with 200 µM oleic acid; actives 71% (n = 990);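 active means mean inhibition across replicates of 40% or more; inactive means mean inhibition below 40%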;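 further: plate controls were DMSO only wells for no effect and Triacsin C treated wells for full effect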
* hit, by the source's call. A selection: hits, their analogues and other compounds. The true share with any hit is near 1.9%.

For C#CCN(C[C@@H]1[C@@H](OC(=O)NCC2CCCCC2)[C@@H](OC(=O)NCC2CCCCC2)CN(C(=O)OC(C)C)N1C(=O)OC(C)C)S(=O)(=O)c1ccc(C)cc1 the results were TAG inh 51*, CXCR6 block 3, EBI2 antag 16 and TAG conf 61*.
For Cc1cc(NC(=O)COc2ccccc2C(N)=O)no1 the results were TAG inh -1, CXCR6 block -2, EBI2 antag -5, APJ ag -4, CCR6 antag 10 and APJ antag 3.
For O=[N+]([O-])c1cc(CN2CCCC2)c2cccnc2c1O the results were CXCR6 block -7, EBI2 antag 0 and CCR6 antag 1.
For COc1ccc(NC(=O)c2c(-c3ccccc3Cl)noc2C)c(OC)c1 the results were CXCR6 block -1, EBI2 antag 2, APJ ag 3, CCR6 antag 18 and APJ antag 10.
For C=C(C)CN=CC1(C)CCC(C)=CO1 (centres undefined) the results were TAG inh -10, CXCR6 block -2, EBI2 antag 1 and CCR6 antag 12.
For Cc1cccc(C)c1NC(=O)C(c1ccc(C(F)(F)F)cc1)n1c(=O)c(-c2cc3ccccc3[nH]2)nc2ccccc21 (centres undefined) the results were EBI2 antag 2.
For COC(=O)c1ccc(Oc2cc(C)nc(SC)n2)cc1 the results were TAG inh 51*, CXCR6 block -3, EBI2 antag 0, APJ ag 0, CCR6 antag 10, APJ antag -11 and TAG conf 41*.
`CC1(C)CC(=O)C2=C(C1)NC(SCC(=O)Nc1ccccc1)=C(C#N)C21CCCCC1` gave TAG inh 58*, CXCR6 block -15, EBI2 antag 18, APJ ag 0, CCR6 antag 2, APJ antag 7 and TAG conf 31.
For Cc1ccc(/C=N/NC(=O)c2cc(-c3cccnc3)nc3ccccc23)cc1 the results were TAG inh 57*, CXCR6 block 9, EBI2 antag -6, APJ ag -3, CCR6 antag 11, APJ antag -2 and TAG conf 49*.
For Cc1cccc(NC(=O)CCNC(=O)c2ccco2)c1C the results were TAG inh 9, CXCR6 block -2, EBI2 antag -6, APJ ag -4, CCR6 antag 3 and APJ antag -16.
Screening CN(C)c1ccc2c(=O)cc[nH]c2c1 returned CXCR6 block -10 and EBI2 antag -6.
Screening COc1ccc(Cl)cc1-c1cc(C(=O)NCC2CCCCC2)[nH]n1 returned TAG inh 53*, CXCR6 block 5, EBI2 antag 12 and TAG conf -6.
Screening CCCCCc1cc(=O)oc2c(C(CCN(CC)CC)c3ccc(N(C)C)cc3)c(OC)cc(OC)c12 (centres undefined) returned TAG inh 72*, CXCR6 block -14, EBI2 antag -3, APJ ag -1, CCR6 antag 10, APJ antag 28 and TAG conf 61*.
`CC(C)=CCNc1ncnc2c1c(C#N)cn2C1OC(CO)C(O)C1O` (centres undefined) gave TAG inh 58*, CXCR6 block -5, EBI2 antag -15, CCR6 antag 7 and TAG conf 46*.
